These results are taken from PubChem BioAssay.

Values without a mark were called inactive. Activity calls are given as the source filed them.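 Rule for the calls, unless noted: active = viability at or under a set limit in both replicates, limit being median viability minus 3 SD (cut at about 48% in these data, passing the limit was not always enough); inconclusive = at or under the limit in just one replicate; inactive = at or above the limit in both replicates.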

One assay is described as follows: HUVEC growth inhibition – cell-based, human, primary screen (AID 575;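 active = viability at or below 30% in both replicate assays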;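 note: 100% = median of untreated cell wells with 0.1% DMSO on each plate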). As to conditions: HUVEC proliferation, CellTiter-Glo luminescence, 72 h; at 10 µM; stronger effect = lower value. The essentials: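 system = HUVEC primary cells | amount = 1250 cells/well | buffer or medium = supplemented EBM, 2% fetal bovine serum | dosing = single-point 10 µM, DMSO 0.1% final | times = 72 h compound incubation | detection = CTG luminescence | read-out = % viability relative to median vehicle-well signal on each plate | control set = vehicle and MePR control wells | format = collagen-coated 384-well format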
A general note: ATP-based viability assays read luminescence as a measure of living cells.
Turning to `CCC(=O)Nc1c2c(nn1-c1ccccc1C)CSC2`, the viability is 104%.
Still for that read-out and setting: next, `CCOC(=O)C1CCN(C(=O)COc2ccc(Cl)cc2Cl)CC1`: 101%; `CC1CC(=O)C2=C(C1)OC(N)=C(C#N)C2c1coc2ccccc2c1=O` (stereo not given): 95.1%; `CN(C1CCS(=O)(=O)C1)S(=O)C12CC3CC(CC(C3)C1)C2` (stereo not given): 92.8%.
Still for that read-out and setting: the value for `S=c1[nH]nc(Cc2ccccc2)n1-c1ccccc1` was 113%; that for `Cc1cccc(Cc2nnc(NC(=O)c3cccc(S(=O)(=O)N4CCOCC4)c3)s2)c1` was 87.1%; that for `COC(=O)[C@H](C)NC(=O)Nc1cc(OC)ccc1OC` was 61.1%.
The same measure, in the same setting: next, `COc1ccccc1NC(=O)C1=C(C)Nc2nnnn2C1c1ccccc1OC` (stereo not given): 113%.
Take `Cn1c(CNc2nc(-c3ccccc3)cs2)nnc1SCC(=O)N1CCc2ccccc21`: the viability is 81.8%.
Take `CCOC(=O)N1CCN(C(=O)c2n[nH]c(=O)c3ccccc23)CC1`: the viability is 95.1%.
On the same count and under the same terms, the value for `O=C(CN1CCCN(S(=O)(=O)c2ccc(Br)cc2)CC1)Nc1ccc2cn[nH]c2c1` was 73.1%; that for `O=C(OCc1ccccc1F)c1ccc2c(c1)OCCO2` was 103%.
Still for that read-out and setting: next, `CCN(CC)S(=O)(=O)c1ccc2c(c1)nc(SCC(=O)NC1CC1)n2-c1ccccc1OC`: 67.8%.
For `CCC(Sc1nc2sc(C(=O)OC)c(C)c2c(=O)n1N)C(=O)NCC1CCCO1` (stereo not given), the viability is 94.2%.
Still for that read-out and setting: next, `O=C(COc1ccccc1)Nc1ccc(-c2nnc(-c3ccco3)o2)cc1`: 102%; `O=C(CSc1nnnn1C1CCCC1)Nc1cccc(NC(=O)c2ccco2)c1`: 96.7%; `CCCCCc1c(O)nc(SCC(=O)NCC2CCCO2)[nH]c1=O` (stereo not given): 96.9%.
As for `c1ccc(N=P(c2nc3ccccc3o2)(N2CCOCC2)N2CCOCC2)cc1`, the viability was 104%.
Regarding `Cc1nn(S(=O)(=O)N2CCCCC2)c(C)c1Br`, the viability is 96.2%.
Same read-out and setting: the value for `Cc1cc2oc(=O)cc(C)c2c(=O)o1` was 94.8%; that for `N#CCCn1ccc(NC(=O)c2ccc(Cl)cc2)n1` was 102%.
Same read-out and setting: next, `S=c1[nH]nc(-c2ccco2)n1-c1cccc2ccccc12`: 78.5%.
The same measure, in the same setting: next, `CCOC(=O)c1c(-c2ccc(C)o2)csc1NC(=O)COC(=O)c1cccs1`: 69.3%; `CCOc1cc2[nH]c(=O)n(CCCCC(=O)N3CCCCCC3)c(=O)c2cc1OCC`: 91.6%; `Clc1ccc(-n2ncc3c(NCCCn4ccnc4)ncnc32)cc1`: 91.2%.
Turning to `COc1ccc(OC)c(C2C3=C(CCCC3=O)Nc3c2c(=O)n(C)c(=O)n3C)c1` (stereo not given), the viability was 103%.
Still for that read-out and setting: next, `COc1ccc(NC(=O)CN2CCN(CC(=O)Nc3cc(OC)cc(OC)c3)CC2)cc1`: 97.8%; `Clc1cc2c(c(Cn3cnc4ccccc43)c1)OCOC2`: 87.8%.
Still for that read-out and setting: the value for `N#Cc1c2n(c(=S)n(-c3ccccn3)c1=O)CCCCC2` was 97.8%; that for `N#Cc1c(NC(=O)c2ccc(Br)o2)n(-c2ccccc2)c2nc3ccccc3nc12` was 71.1%; that for `COCCn1nnnc1C(c1ccc(OC)cc1)N1CCN(c2ccccc2F)CC1` (stereo not given) was 107%.
For `COc1cc(-c2nnc(SCc3c(F)cccc3Cl)o2)cc(OC)c1OC`, the viability is 68.5%.
Still for that read-out and setting: the value for `COC(=O)Cc1c(C)nc2nc(-c3ccco3)[nH]n2c1=O` was 93.6%.
Turning to `CCOC(=O)CSc1nc2cccnc2n1-c1ccc(F)cc1`, the viability is 103%.
The same measure, in the same setting: next, `COCCn1c(NCc2ccc(C)cc2)nc2c1c(=O)[nH]c(=O)n2C`: 87.2%.
On the same count and under the same terms, next, `Clc1ccc2nc(N3CCCCC3)[nH]c2c1`: 105%; `Cc1nnc(C)c2c(C)n(-c3ccc(Br)cc3)c(C)c12`: 92.3%; `O=C(NCC(F)(F)F)N1CCOCC1`: 89.5%.
With `O=C(O)CC1SC(=Nc2cccc(C(F)(F)F)c2)NC1=O` (stereo not given), the viability is 104%.
Still for that read-out and setting: the value for `COc1ccc2c(c1)OC(O)(C(F)F)CC2=O` (stereo not given) was 102%.

Another assay is described as follows: growth inhibitors of H69AR lung tumor, primary screen, human, duplicate replicates (AID 580).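 Note: 100% = mean luminescence of untreated wells and 0% = no signal.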 The note with it: H69AR lung tumor cells viability, ATP luminescence, 72 h; at 10 µM; stronger effect = lower value.
Take `CCC(=O)Nc1c2c(nn1-c1ccccc1C)CSC2`: the viability was 102%.
On the same count and under the same terms, the value for `CCOC(=O)C1CCN(C(=O)COc2ccc(Cl)cc2Cl)CC1` was 96.2%; that for `CC1CC(=O)C2=C(C1)OC(N)=C(C#N)C2c1coc2ccccc2c1=O` (stereo not given) was 97.3%; that for `CN(C1CCS(=O)(=O)C1)S(=O)C12CC3CC(CC(C3)C1)C2` (stereo not given) was 99.9%.
For the compound `S=c1[nH]nc(Cc2ccccc2)n1-c1ccccc1`, the viability is 92.9%.
Still for that read-out and setting: next, `Cc1cccc(Cc2nnc(NC(=O)c3cccc(S(=O)(=O)N4CCOCC4)c3)s2)c1`: 79.2%.
Still for that read-out and setting: next, `COC(=O)[C@H](C)NC(=O)Nc1cc(OC)ccc1OC`: 75.1%; `COc1ccccc1NC(=O)C1=C(C)Nc2nnnn2C1c1ccccc1OC` (stereo not given): 98.9%.
`Cn1c(CNc2nc(-c3ccccc3)cs2)nnc1SCC(=O)N1CCc2ccccc21`: the viability is 93.3%.
Turning to `CCOC(=O)N1CCN(C(=O)c2n[nH]c(=O)c3ccccc23)CC1`, the viability is 91.6%.
The same measure, in the same setting: next, `O=C(CN1CCCN(S(=O)(=O)c2ccc(Br)cc2)CC1)Nc1ccc2cn[nH]c2c1`: 7.15% (active).
On the same count and under the same terms, next, `O=C(OCc1ccccc1F)c1ccc2c(c1)OCCO2`: 92%; `CCN(CC)S(=O)(=O)c1ccc2c(c1)nc(SCC(=O)NC1CC1)n2-c1ccccc1OC`: 91.3%; `CCC(Sc1nc2sc(C(=O)OC)c(C)c2c(=O)n1N)C(=O)NCC1CCCO1` (stereo not given): 82.2%.
Same read-out and setting: the value for `O=C(COc1ccccc1)Nc1ccc(-c2nnc(-c3ccco3)o2)cc1` was 95.5%; that for `O=C(CSc1nnnn1C1CCCC1)Nc1cccc(NC(=O)c2ccco2)c1` was 110%.
`CCCCCc1c(O)nc(SCC(=O)NCC2CCCO2)[nH]c1=O` (stereo not given): the viability was 105%.
Same read-out and setting: next, `c1ccc(N=P(c2nc3ccccc3o2)(N2CCOCC2)N2CCOCC2)cc1`: 91.4%; `Cc1nn(S(=O)(=O)N2CCCCC2)c(C)c1Br`: 102%.
As to `Cc1cc2oc(=O)cc(C)c2c(=O)o1`, the viability was 108%.
Still for that read-out and setting: the value for `N#CCCn1ccc(NC(=O)c2ccc(Cl)cc2)n1` was 97%; that for `S=c1[nH]nc(-c2ccco2)n1-c1cccc2ccccc12` was 96.9%; that for `CCOC(=O)c1c(-c2ccc(C)o2)csc1NC(=O)COC(=O)c1cccs1` was 84.4%.
`CCOc1cc2[nH]c(=O)n(CCCCC(=O)N3CCCCCC3)c(=O)c2cc1OCC`: the viability was 76.8%.
As to `Clc1ccc(-n2ncc3c(NCCCn4ccnc4)ncnc32)cc1`, the viability is 93.5%.
Consider `COc1ccc(OC)c(C2C3=C(CCCC3=O)Nc3c2c(=O)n(C)c(=O)n3C)c1` (stereo not given), for which the viability is 102%.
Consider `COc1ccc(NC(=O)CN2CCN(CC(=O)Nc3cc(OC)cc(OC)c3)CC2)cc1`, for which the viability is 83.1%.
In the case of `Clc1cc2c(c(Cn3cnc4ccccc43)c1)OCOC2`, the viability was 98%.
As to `N#Cc1c2n(c(=S)n(-c3ccccn3)c1=O)CCCCC2`, the viability is 86%.
The same measure, in the same setting: next, `N#Cc1c(NC(=O)c2ccc(Br)o2)n(-c2ccccc2)c2nc3ccccc3nc12`: 85.2%; `COCCn1nnnc1C(c1ccc(OC)cc1)N1CCN(c2ccccc2F)CC1` (stereo not given): 89.7%; `COc1cc(-c2nnc(SCc3c(F)cccc3Cl)o2)cc(OC)c1OC`: 85.2%.
`COC(=O)Cc1c(C)nc2nc(-c3ccco3)[nH]n2c1=O`: the viability is 98.7%.
Regarding `CCOC(=O)CSc1nc2cccnc2n1-c1ccc(F)cc1`, the viability is 102%.
Still for that read-out and setting: the value for `COCCn1c(NCc2ccc(C)cc2)nc2c1c(=O)[nH]c(=O)n2C` was 107%.
The same measure, in the same setting: next, `Clc1ccc2nc(N3CCCCC3)[nH]c2c1`: 91.9%; `Cc1nnc(C)c2c(C)n(-c3ccc(Br)cc3)c(C)c12`: 104%.
On the same count and under the same terms, next, `O=C(NCC(F)(F)F)N1CCOCC1`: 100%; `O=C(O)CC1SC(=Nc2cccc(C(F)(F)F)c2)NC1=O` (stereo not given): 103%; `COc1ccc2c(c1)OC(O)(C(F)F)CC2=O` (stereo not given): 93.5%.

In general, viability refers to a read-out of living cells in per cent, often relative to untreated cells.
